Assay [1] concerns Escherichia coli. Put plainly: Inhibition of Escherichia coli DdlB assessed as residual activity of the enzyme assessed as orthophosphate formation at 250 uM after 20 mins by malachite green reagent method. The gist of the method:
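Purified His-tagged E. coli DdlB, diluted in 50 mM Hepes pH 7.2 with 1 mM DTT. Reaction at 37 °C in 50 mM Hepes pH 8.0, 3.25 mM MgCl2, 6.5 mM (NH4)2SO4, D-Ala, ATP and 5% DMSO. Incubated 20 min, then malachite green reagent added and A650 read after 5 min. Duplicates, with parallel testing in 0.005% Triton X-114.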

Assay [2] concerns Staphylococcus aureus. Put plainly: Antimicrobial activity against Staphylococcus aureus SH1000 after 18 hrs by broth microdilution method. The settings on record: SH1000, 18 h. Type of assay: functional.
The nature of assay [3]: Inhibition of Escherichia coli DdlB assessed as residual activity of the enzyme assessed as orthophosphate formation after 20 mins by malachite green reagent method.
The subject of assay [4] is Escherichia coli. In words: Antimicrobial activity against AcrAB-deficient Escherichia coli SM1411 after 18 hrs by broth microdilution method. Type of assay: functional. To be noted: SM1411, 18 h.
The subject of assay [5] is Escherichia coli. In words: Antimicrobial activity against Escherichia coli 1411 after 18 hrs by broth microdilution method. The class given is functional. The settings on record: Escherichia coli, 1411, 18 h.
Assay [6] deals with Staphylococcus aureus. In words: Effect on membrane integrity in Staphylococcus aureus SH1000 at four times MIC after 10 mins by BacLight assay. The class given is functional.
For assay [7], the system named is Staphylococcus aureus. In words: Antimicrobial activity against Staphylococcus aureus 8325-4 after 18 hrs by broth microdilution method. The class given is functional. The settings on record: 8325-4, 18 h. Summed up: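 Broth microdilution MIC following British Society for Antimicrobial Chemotherapy guidelines, run against S. aureus […] 8325-4.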

In brackets after ≈: the same amount, converted by molar mass.

Consider `COc1ccc2nc3cc(Cl)ccc3c(NCCNc3c4ccc(Cl)cc4nc4ccc(OC)cc34)c2c1`, for which the Activity in the assay with Escherichia coli [1] is 27%.

On to `Cc1c2cnccc2c(C)c2c1c1ccc(F)cc1n2C`, for which the MIC in the assay with Staphylococcus aureus [2], against Escherichia coli [4] and against Escherichia coli [5] was above 256 µg/mL each time. In assay [3], the IC50 came out at 90 µM.

Turning to `COc1ccc2nc3cc(Cl)ccc3c(Nc3ccc(O)c(CN(CCCl)CCCl)c3)c2c1`, the Activity in the assay on Escherichia coli [1] turned out to be 22%.

In turn, `Cc1c2cc[n+](C)cc2c(C)c2c1[nH]c1ccc(Br)cc12.[I-]` showed an Activity in the assay on Staphylococcus aureus [6] of 29.8%. For the same compound, the MIC worked out at 8 µg/mL in the assay with Staphylococcus aureus [2], 4 µg/mL in the assay with Escherichia coli [4] and 16 µg/mL in the assay with Escherichia coli [5]. In assay [3], the 50% inhibitory concentration (IC50) worked out at 23 µM.

The compound `CCc1cccc2c1[nH]c1c(C)c3ccncc3c(C)c12` yielded an Activity in the assay with Staphylococcus aureus [6] of 34.2%. Also, the figures for the minimal inhibitory concentration (MIC) against Staphylococcus aureus [2], against Escherichia coli [4] and with Escherichia coli [5] were 8 µg/mL (≈ 29.2 µM), above 256 µg/mL and above 256 µg/mL, respectively. The IC50 in assay [3] was 125 µM.

In the case of `COc1ccc2[nH]c3c(C)c4cc[n+](C)cc4c(C)c3c2c1.[I-]`, the Activity with Staphylococcus aureus [6] turned out to be 16%. The MIC with Staphylococcus aureus [2] is 32 µg/mL; with Escherichia coli [4], 8 µg/mL; against Escherichia coli [5], 256 µg/mL. In assay [3], the IC50 came out at 65 µM.

Consider `COc1ccc2nc3cc(Cl)ccc3c(Nc3ccc(O)c(CN4CCN(C)CC4)c3)c2c1`, for which, in the assay on Staphylococcus aureus [6], the Activity amounted to 48.7%. Further, in assay [3], the IC50 worked out at 162 µM. The MIC in the assay with Escherichia coli [4] is 64 µg/mL (≈ 138 µM); against Staphylococcus aureus [7] it was 32 µg/mL (≈ 69.1 µM); with Escherichia coli [5], above 256 µg/mL.

`COc1ccc2nc3cc(Cl)ccc3c(Nc3ccc(O)c(CN4CCCC4)c3)c2c1`: the MIC with Staphylococcus aureus [2] worked out at 64 µg/mL (≈ 147 µM); with Escherichia coli [4], 256 µg/mL (≈ 590 µM); against Escherichia coli [5], 256 µg/mL (≈ 590 µM). Also, the IC50 in assay [3] was determined as 102 µM. Moreover, the Activity in the assay with Escherichia coli [1] is 20%.

Regarding `Cc1c2ccncc2c(C)c2c1[nH]c1ccc(O)cc12`, in the assay on Staphylococcus aureus [6], the Activity is reported as 71.9%. For the same compound, the MIC amounted to 8 µg/mL (≈ 30.5 µM) against Staphylococcus aureus [2], 8 µg/mL (≈ 30.5 µM) in the assay with Escherichia coli [4] and 16 µg/mL (≈ 61 µM) against Escherichia coli [5]. In addition, the IC50 in assay [3] worked out at 192 µM.

`CCN(CC)Cc1cc(Nc2c3ccc(Cl)cc3nc3c(OC)ccc(Cl)c23)ccc1O`: the minimum inhibitory concentration (MIC) in the assay on Staphylococcus aureus [2], with Escherichia coli [4] and against Escherichia coli [5] was above 256 µg/mL in each case. The IC50 in assay [3] was 119 µM. For the same compound, the Activity in the assay on Escherichia coli [1] came to 40%.

Take `CCCCCCCCN(CCCCCCCC)Cc1cc(Nc2c3ccc(Cl)cc3nc3ccc(OC)cc23)ccc1O`: the Activity in the assay on Escherichia coli [1] turned out to be 86%.

Consider `Cc1c2ccncc2c(C)c2c1[nH]c1cc(F)ccc12`, for which the Activity in the assay on Staphylococcus aureus [6] came to 42.8%. For the same compound, the values for the MIC in the assay on Staphylococcus aureus [2], in the assay on Escherichia coli [4] and against Escherichia coli [5] were 4 µg/mL (≈ 15.1 µM), 8 µg/mL (≈ 30.3 µM) and above 256 µg/mL, respectively. For the same compound, the IC50 in assay [3] is 103 µM.

`COc1ccc2c(c1)c1c(C)c3cnccc3c(C)c1n2CCCN`: the IC50 in assay [3] was determined as 70 µM. Also, the MIC was 8 µg/mL (≈ 24 µM) against Escherichia coli [4], 32 µg/mL (≈ 96 µM) with Staphylococcus aureus [7] and 32 µg/mL (≈ 96 µM) in the assay with Escherichia coli [5].

Regarding `COc1ccc2c(c1)c1c(C)c3cnccc3c(C)c1n2C`, in assay [3], the IC50 worked out at 184 µM.

Consider `CC(=O)[O-].COc1ccc2[nH]c3c(C)c4cc[n+](C)cc4c(C)c3c2c1`, for which the MIC amounted to 64 µg/mL against Staphylococcus aureus [2], 4 µg/mL in the assay with Escherichia coli [4] and 256 µg/mL in the assay on Escherichia coli [5]. For the same compound, the IC50 in assay [3] amounted to 89 µM.

As for `Cc1c2cnccc2c(C)c2c1c1cc(Br)ccc1n2C`, in assay [3], the IC50 was 297 µM.

For `COc1cc(Nc2c3ccc(Cl)cc3nc3ccc(OC)cc23)c2ncccc2c1`, the MIC in the assay with Staphylococcus aureus [2], in the assay on Escherichia coli [4] and in the assay on Escherichia coli [5] was above 256 µg/mL each time. Moreover, the IC50 in assay [3] is 32 µM. Moreover, the Activity with Escherichia coli [1] was determined as 25%.

As for `Cc1c2c[n+](C)ccc2c(C)c2c1c1cc(Br)ccc1n2C.[I-]`, in the assay with Staphylococcus aureus [6], the Activity turned out to be 42.4%. Besides, the MIC against Staphylococcus aureus [2] worked out at 2 µg/mL; in the assay with Escherichia coli [4] it was 1 µg/mL; with Escherichia coli [5], 32 µg/mL. Also, in assay [3], the IC50 came to 36 µM.

In the case of `COc1cc2c(cc1CN(C)C)[nH]c1c3ccc(Cl)cc3ncc21`, the MIC worked out at 256 µg/mL (≈ 753 µM) against Staphylococcus aureus [2], 32 µg/mL (≈ 94.2 µM) in the assay with Escherichia coli [4] and 128 µg/mL (≈ 377 µM) in the assay on Escherichia coli [5].

Turning to `COc1ccc2[nH]c3c(C)c4ccncc4c(C)c3c2c1`, the MIC in the assay on Staphylococcus aureus [2], against Escherichia coli [4] and with Escherichia coli [5] was above 256 µg/mL in each case. The IC50 in assay [3] amounted to 60 µM.

With `COc1ccc2nc3cc(Cl)ccc3c(Nc3ccc(C(O)CCN(C)C)cc3)c2c1` (configuration not stated), the results for the MIC with Staphylococcus aureus [2], in the assay on Escherichia coli [4] and with Escherichia coli [5] were 256 µg/mL (≈ 587 µM), 128 µg/mL (≈ 294 µM) and above 256 µg/mL, respectively. Further, the IC50 in assay [3] turned out to be 135 µM. Also, the Activity in the assay on Escherichia coli [1] was found to be 38%.

Consider `COc1cc(NCCCNc2c3ccc(Cl)cc3nc3ccc(OC)cc23)c2ncccc2c1`, for which the MIC is 256 µg/mL (≈ 541 µM) with Staphylococcus aureus [2], above 256 µg/mL in the assay with Escherichia coli [4] and above 256 µg/mL in the assay on Escherichia coli [5]. For the same compound, in assay [3], the IC50 came out at 90 µM. Also, in the assay with Escherichia coli [1], the Activity is 13%.

Take `C=CCc1cc(Nc2c3ccc(Cl)cc3nc3ccc(OC)cc23)cc(CN(CC)CC)c1O`: the values for the Activity with Staphylococcus aureus [6] and with Escherichia coli [1] were 47.7% and 27%, respectively. Besides, the MIC against Staphylococcus aureus [2] was 32 µg/mL (≈ 67.2 µM); in the assay on Escherichia coli [4], above 256 µg/mL; against Escherichia coli [5] it was above 256 µg/mL. Also, in assay [3], the IC50 stood at 161 µM.

On to `Cc1c2cc[n+](C)cc2c(C)c2c1[nH]c1cc(F)ccc12.[I-]`, for which the MIC is above 256 µg/mL in the assay on Staphylococcus aureus [2], 4 µg/mL with Escherichia coli [4] and above 256 µg/mL with Escherichia coli [5]. The IC50 in assay [3] amounted to 64 µM.

Turning to `CCN(CC)Cc1cc2[nH]c3c4ccc(Cl)cc4ncc3c2cc1OC.Cl.Cl.Cl`, the MIC with Staphylococcus aureus [2], in the assay with Escherichia coli [4] and against Escherichia coli [5] was above 256 µg/mL throughout. In addition, in assay [3], the IC50 came to 330 µM.

As for `Cc1c2ccncc2c(C)c2c1[nH]c1ccc(Br)cc12`, the Activity in the assay on Staphylococcus aureus [6] was 49.6%. The values for the MIC against Staphylococcus aureus [2], in the assay with Escherichia coli [4] and in the assay on Escherichia coli [5] were 16 µg/mL (≈ 49.2 µM), 16 µg/mL (≈ 49.2 µM) and above 256 µg/mL, respectively. For the same compound, the IC50 in assay [3] turned out to be 86 µM.

Take `CCN(CC)Cc1cc2[nH]c3c4ccc(Cl)cc4ncc3c2cc1OC`: the MIC in the assay with Staphylococcus aureus [2] came to 256 µg/mL (≈ 696 µM); with Escherichia coli [4] it was 32 µg/mL (≈ 87 µM); against Escherichia coli [5] it was 256 µg/mL (≈ 696 µM). Moreover, the IC50 in assay [3] is 623 µM.

Regarding `CCN(CC)Cc1cc(Nc2c3ccc(Cl)cc3nc3ccc(OC)cc23)ccc1O`, the figures for the MIC with Staphylococcus aureus [2], in the assay with Escherichia coli [4] and in the assay with Escherichia coli [5] were 128 µg/mL (≈ 294 µM), 128 µg/mL (≈ 294 µM) and 256 µg/mL (≈ 587 µM), respectively. The IC50 in assay [3] was 320 µM. For the same compound, the Activity in the assay on Escherichia coli [1] worked out at 46%.

In the assay with Staphylococcus aureus [6], `Cc1c2cc[n+](C)cc2c(C)c2c1[nH]c1ccccc12.[I-]` returned an Activity of 37.3%. The MIC in the assay on Staphylococcus aureus [2] is 16 µg/mL; in the assay on Escherichia coli [4], 4 µg/mL; against Escherichia coli [5], 64 µg/mL. Further, in assay [3], the IC50 was 46 µM.
